Article PMC3244355 (Journal of the American Chemical Society, 2011)

Tests used:
[1] = photophysical properties; type: physicochemical
How it was run: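 Samples are prepared at 20 μM. Dye–inhibitor conjugate spectra are recorded in 1% DMSO/PBS, pH 7.4, at 25 °C with excitation at 405 nm. Tabulated dye entries are excited at their λmax. Absorption maximum, molar absorptivity, emission maximum and fluorescence quantum yield are reported.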

[2] = system: HeLa cells; test: membrane permeability and localization of free dyes, live-cell imaging; type: cell-based, human; settings: living HeLa cells, 20 μM, 60 minutes, with AlexaFluor546-BSA endocytosis marker
How it was run: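 Live HeLa cells are incubated for 1 h in 20 μM test dye, with 100 μg/mL AlexaFluor546-labeled BSA as a fluid-phase endocytosis marker. Cells are washed free of dye and imaged live by epifluorescence microscopy using a custom filter set matched to 395/500 excitation/emission. Merged images are used to compare dye distribution with marker-containing endosomal vesicles.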

[3] = system: HeLa cells; test: toxicity / cell viability of dye-treated cells; type: cell-based, human; settings: cells treated for up to 6 h with 100 μM dye
[4] = chemical stability in aqueous buffer solution; type: physicochemical; settings: pH 4–9, several days at ambient temperature
How it was run: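 The test dye is held in aqueous buffer across pH 4–9 at ambient temperature for several days. Absorbance/emission properties are monitored, and the solution is checked for decomposition.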

[5] = solubility; type: physicochemical; settings: variety of solvents
[6] = system: HeLa cells; test: cell-based assay for bipolar spindle assembly / mitotic arrest; set-up: species or system human; settings: 4 h; for spindle morphology: HeLa cells, fixed, anti-tubulin antibodies; for EC50: Homo sapiens, HeLa, read-out: EC50 for mitotic arrest in cell-based assay
How it was run: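 HeLa cells are incubated for 4 h with the test compound, alongside an untreated control. They are then fixed and probed with anti-tubulin antibodies, with DNA counterstained. Spindle organization (bipolar vs. monopolar spindle formation) is assessed by fluorescence microscopy.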

[7] = biological target: T1, purified human KSP motor domain (Homo sapiens, UniProt P52732); test: in vitro biochemical assay for microtubule-stimulated KSP ATPase activity
T1 sequence (P52732 18-359 limits assumed): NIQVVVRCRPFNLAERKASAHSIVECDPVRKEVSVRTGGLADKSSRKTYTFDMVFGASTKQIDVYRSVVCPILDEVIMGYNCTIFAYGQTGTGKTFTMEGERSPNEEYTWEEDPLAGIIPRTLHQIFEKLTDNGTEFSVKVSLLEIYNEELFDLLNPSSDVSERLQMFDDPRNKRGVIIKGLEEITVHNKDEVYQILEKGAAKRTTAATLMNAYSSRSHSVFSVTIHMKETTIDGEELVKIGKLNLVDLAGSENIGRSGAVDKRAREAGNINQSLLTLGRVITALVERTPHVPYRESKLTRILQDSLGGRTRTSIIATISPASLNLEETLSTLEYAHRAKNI

[8] = 1%DMSO/PBS pH 7.4, 20 μM sample
[9] = 1%DMSO/PBS pH 7.4, 20 μM sample, excited at λmax
[10] = Acetone, 20 μM sample, excited at λmax
[11] = CH2Cl2, 20 μM sample, excited at λmax
[12] = MeOH, 20 μM sample, excited at λmax
[13] = Toluene, 20 μM sample, excited at λmax
[14] = conjugates, 20 μM in 1% DMSO/PBS, pH 7.4 at 25 °C
[15] = conjugates, 20 μM in 1% DMSO/PBS, pH 7.4 at 25 °C, excited at 405 nm

Compound: CC(C)=[N+]1N=C2C=CC(Br)=CN2[B-]1(F)F [Compound 16, 6-Bromo-3,3-difluoro-2-(propan-2-ylidene)-2,3-dihydro-[1,2,4,3]triazaborolo[4,5-a]pyridin-2-ium-3-uide]
- Φf [1, 8]: 0.17
- ε [1, 8]: 8 600 M^−1cm^−1
- λmax [1, 8]: 404 nm
- λemi [1, 9]: 491 nm
- Φf ([1]; Acetone, 20 μM sample): 0.17
- ε ([1]; Acetone, 20 μM sample): 8 600 M^−1cm^−1
- λmax ([1]; Acetone, 20 μM sample): 403 nm
- λemi [1, 10]: 504 nm
- Φf ([1]; CH2Cl2, 20 μM sample): 0.22
- ε ([1]; CH2Cl2, 20 μM sample): 9 300 M^−1cm^−1
- λmax ([1]; CH2Cl2, 20 μM sample): 408 nm
- λemi [1, 11]: 497 nm
- Φf ([1]; MeOH, 20 μM sample): 0.21
- ε ([1]; MeOH, 20 μM sample): 8 500 M^−1cm^−1
- λmax ([1]; MeOH, 20 μM sample): 403 nm
- λemi [1, 12]: 493 nm
- Φf ([1]; Toluene, 20 μM sample): 0.07
- ε ([1]; Toluene, 20 μM sample): 9 800 M^−1cm^−1
- λmax ([1]; Toluene, 20 μM sample): 406 nm
- λemi [1, 13]: 500 nm
- cell membrane permeability [2]: membrane permeable
- toxicity / effects on cell viability [3]: no toxicity
- chemical stability in aqueous buffer solution [4]: no decomposition in solution was evident
- solubility in solvents [5]: soluble in a variety of solvents

Compound: CC(C)=[N+]1N=C2C=CC(I)=CN2[B-]1(F)F [Compound 18, 3,3-Difluoro-6-iodo-2-(propan-2-ylidene)-2,3-dihydro-[1,2,4,3]triazaborolo[4,5-a]pyridin-2-ium-3-uide]
- Φf ([1]; MeOH, 20 μM sample): 0.20
- ε ([1]; MeOH, 20 μM sample): 8 300 M^−1cm^−1
- λmax ([1]; MeOH, 20 μM sample): 400 nm
- λemi [1, 12]: 496 nm
- solubility in solvents [5]: soluble in a variety of solvents

Compound: COc1ccc(C(SC[C@H](N)C(=O)O)(c2ccccc2)c2ccccc2)cc1 [Compound 19, reference compound]
- spindle morphology [6]: dose-dependent formation of monopolar spindles

Compound: CO[B-]1(OC)N2C=C(Br)C=CC2=N[N+]1=C(C)C [Compound 21, 6-Bromo-3,3-dimethoxy-2-(propan-2-ylidene)-2,3-dihydro-[1,2,4,3]triazaborolo[4,5-a]pyridin-2-ium-3-uide]
- Φf [1, 8]: 0.16
- ε [1, 8]: 12 300 M^−1cm^−1
- λmax [1, 8]: 404 nm
- λemi [1, 9]: 492 nm
- Φf ([1]; Acetone, 20 μM sample): 0.23
- ε ([1]; Acetone, 20 μM sample): 10 800 M^−1cm^−1
- λmax ([1]; Acetone, 20 μM sample): 407 nm
- λemi [1, 10]: 504 nm
- Φf ([1]; CH2Cl2, 20 μM sample): 0.20
- ε ([1]; CH2Cl2, 20 μM sample): 11 200 M^−1cm^−1
- λmax ([1]; CH2Cl2, 20 μM sample): 406 nm
- λemi [1, 11]: 497 nm
- Φf ([1]; MeOH, 20 μM sample): 0.21
- ε ([1]; MeOH, 20 μM sample): 12 000 M^−1cm^−1
- λmax ([1]; MeOH, 20 μM sample): 403 nm
- λemi [1, 12]: 492 nm
- Φf ([1]; Toluene, 20 μM sample): 0.51
- ε ([1]; Toluene, 20 μM sample): 10 600 M^−1cm^−1
- λmax ([1]; Toluene, 20 μM sample): 410 nm
- λemi [1, 13]: 501 nm
- cell membrane permeability [2]: membrane permeable
- toxicity / effects on cell viability [3]: no toxicity
- solubility in solvents [5]: soluble in a variety of solvents

Compound: CO[B-]1(OC)N2C=C(I)C=CC2=N[N+]1=C(C)C [Compound 22, 6-Iodo-3,3-dimethoxy-2-(propan-2-ylidene)-2,3-dihydro[1,2,4,3]triazaborolo[4,5-a]pyridin-2-ium-3-uide]
- Φf ([1]; MeOH, 20 μM sample): 0.21
- ε ([1]; MeOH, 20 μM sample): 9 400 M^−1cm^−1
- λmax ([1]; MeOH, 20 μM sample): 400 nm
- λemi [1, 12]: 476 nm
- solubility in solvents [5]: soluble in a variety of solvents

Compound: COc1ccc(C(SCC(N)C(=O)NCCC#CC2=CN3C(=N[N+](=C(C)C)[B-]3(F)F)C=C2)(c2ccccc2)c2ccccc2)cc1 (centres unmarked) [Compound 25, 6-(4-(2-Amino-3-((4-methoxyphenyl)diphenylmethylthio)propanamido)but-1-ynyl)-3,3-difluoro-2-(propan-2-ylidene)-2,3-dihydro-[1,2,4,3]triazaborolo[4,5-a]pyridin-2-ium-3-uide]
- ε [1, 14]: 9 900
- λmax [1, 14]: 400 nm
- Φf [1, 15]: 0.31
- λemi [1, 15]: 489 nm
- IC50 [7]: 850 nM
- spindle morphology [6]: dose-dependent formation of monopolar spindles
- EC50 [6]: 1130 nM

Compound: COc1ccc(C(SCC(N)C(=O)NCCC#CC2=CN3C(=N[N+](=C(C)C)[B-]3(OC)OC)C=C2)(c2ccccc2)c2ccccc2)cc1 (centres unmarked) [Compound 26, 6-(4-(2-Amino-3-((4-methoxyphenyl)diphenylmethylthio)propanamido)-but-1-ynyl)-3,3-dimethoxy-2-(propan-2-ylidene)-2,3-dihydro-[1,2,4,3]triazaborolo[4,5-a]pyridin-2-ium-3-uide]
- ε [1, 14]: 12 900
- λmax [1, 14]: 400 nm
- Φf [1, 15]: 0.29
- λemi [1, 15]: 486 nm
- IC50 [7]: 600 nM
- spindle morphology [6]: dose-dependent formation of monopolar spindles
- EC50 [6]: 1030 nM

Compound: COc1ccc(C(SCC(N)C(=O)NCCOCCN)(c2ccccc2)c2ccccc2)cc1 (centres unmarked) [Compound 27, 2-Amino-N-(2-(2-aminoethoxy)ethyl)-3-((4-methoxyphenyl)diphenylmethylthio)propanamide]
- IC50 [7]: 750 nM
- EC50 [6]: 580 nM
